# Laboratory results published in ChEMBL document CHEMBL1681705, “Optimisation of ITK inhibitors through successive iterative design cycles” (Bioorg Med Chem Lett, 2011).
# Tests used:
# [1] = biological target: Mitogen-activated protein kinase 14 (Homo sapiens) (UniProt Q16539); experiment: Inhibition of SAPK2a at 0.1 uM; values are per cent of control
# [2] = biological target: Proto-oncogene tyrosine-protein kinase receptor Ret (Homo sapiens) (UniProt P07949); experiment: Inhibition of Ret at 1 uM; values are per cent of control
# Proto-oncogene tyrosine-protein kinase receptor Ret (Homo sapiens), sequence (P07949 whole entry): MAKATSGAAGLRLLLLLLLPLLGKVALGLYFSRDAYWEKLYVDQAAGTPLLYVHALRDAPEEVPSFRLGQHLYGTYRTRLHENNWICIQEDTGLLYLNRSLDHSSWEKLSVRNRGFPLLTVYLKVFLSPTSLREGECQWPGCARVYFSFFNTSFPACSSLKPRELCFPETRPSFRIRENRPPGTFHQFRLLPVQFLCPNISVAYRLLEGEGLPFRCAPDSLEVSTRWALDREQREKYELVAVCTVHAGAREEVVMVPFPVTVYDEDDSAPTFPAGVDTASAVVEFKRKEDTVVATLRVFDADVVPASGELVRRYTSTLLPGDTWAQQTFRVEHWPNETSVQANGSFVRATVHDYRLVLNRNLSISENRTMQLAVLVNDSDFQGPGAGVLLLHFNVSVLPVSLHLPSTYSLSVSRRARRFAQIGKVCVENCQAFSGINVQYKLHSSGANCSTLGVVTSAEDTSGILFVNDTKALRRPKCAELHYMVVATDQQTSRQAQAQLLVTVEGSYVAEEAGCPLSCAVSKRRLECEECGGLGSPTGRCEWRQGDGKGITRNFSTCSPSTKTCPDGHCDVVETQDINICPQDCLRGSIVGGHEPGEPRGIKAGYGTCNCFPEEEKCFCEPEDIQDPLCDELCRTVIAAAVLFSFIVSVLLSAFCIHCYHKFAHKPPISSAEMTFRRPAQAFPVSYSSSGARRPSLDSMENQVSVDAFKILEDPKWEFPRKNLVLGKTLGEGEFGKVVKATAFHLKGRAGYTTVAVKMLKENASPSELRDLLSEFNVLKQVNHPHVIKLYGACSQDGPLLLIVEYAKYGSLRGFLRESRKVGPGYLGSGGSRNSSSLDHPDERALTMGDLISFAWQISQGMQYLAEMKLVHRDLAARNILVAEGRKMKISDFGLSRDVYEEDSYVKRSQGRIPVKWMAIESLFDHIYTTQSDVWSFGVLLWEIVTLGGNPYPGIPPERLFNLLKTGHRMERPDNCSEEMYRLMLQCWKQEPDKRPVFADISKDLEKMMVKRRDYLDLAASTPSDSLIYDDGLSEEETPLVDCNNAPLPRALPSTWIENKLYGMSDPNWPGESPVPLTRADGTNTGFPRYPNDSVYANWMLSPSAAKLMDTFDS
# [3] = biological target: T1, Serine/threonine-protein kinase STK11 (Homo sapiens) (UniProt Q15831); experiment: Inhibition of LKB1 at 0.1 uM; values are per cent of control
# T1 sequence (whole entry): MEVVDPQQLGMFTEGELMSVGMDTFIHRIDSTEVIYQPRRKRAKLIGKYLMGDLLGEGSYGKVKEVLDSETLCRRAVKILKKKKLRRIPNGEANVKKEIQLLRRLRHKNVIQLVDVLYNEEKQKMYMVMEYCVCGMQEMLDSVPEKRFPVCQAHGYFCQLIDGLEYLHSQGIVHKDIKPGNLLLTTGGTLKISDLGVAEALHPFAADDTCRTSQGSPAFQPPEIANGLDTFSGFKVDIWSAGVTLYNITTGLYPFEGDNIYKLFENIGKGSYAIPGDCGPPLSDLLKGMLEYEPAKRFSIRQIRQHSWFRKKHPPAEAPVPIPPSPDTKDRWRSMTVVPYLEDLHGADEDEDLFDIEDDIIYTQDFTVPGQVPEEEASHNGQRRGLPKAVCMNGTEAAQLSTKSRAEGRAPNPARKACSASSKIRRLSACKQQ
# [4] = biological target: Serine/threonine-protein kinase pim-2 (Homo sapiens) (UniProt Q9P1W9); experiment: Inhibition of Pim-2 at 0.1 uM; values are per cent of control
# Serine/threonine-protein kinase pim-2 (Homo sapiens), sequence (Q9P1W9 whole entry, looked up): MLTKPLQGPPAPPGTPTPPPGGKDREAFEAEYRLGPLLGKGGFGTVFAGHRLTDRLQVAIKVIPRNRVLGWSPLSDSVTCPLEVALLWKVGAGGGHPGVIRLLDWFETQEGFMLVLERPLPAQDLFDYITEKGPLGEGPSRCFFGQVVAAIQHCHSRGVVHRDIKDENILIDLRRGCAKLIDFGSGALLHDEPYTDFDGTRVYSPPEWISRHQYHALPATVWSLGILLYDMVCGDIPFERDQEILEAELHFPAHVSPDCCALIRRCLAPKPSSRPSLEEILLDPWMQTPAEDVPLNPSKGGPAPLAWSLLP
# [5] = biological target: RAC-alpha serine/threonine-protein kinase (Homo sapiens) (UniProt P31749); experiment: Inhibition of PKBalpha at 1 uM; values are per cent of control
# [6] = biological target: T2, cGMP-dependent protein kinase 1 (Homo sapiens) (UniProt Q13976); experiment: Inhibition of PKG1beta at 0.1 uM; values are per cent of control
# T2 sequence (whole entry): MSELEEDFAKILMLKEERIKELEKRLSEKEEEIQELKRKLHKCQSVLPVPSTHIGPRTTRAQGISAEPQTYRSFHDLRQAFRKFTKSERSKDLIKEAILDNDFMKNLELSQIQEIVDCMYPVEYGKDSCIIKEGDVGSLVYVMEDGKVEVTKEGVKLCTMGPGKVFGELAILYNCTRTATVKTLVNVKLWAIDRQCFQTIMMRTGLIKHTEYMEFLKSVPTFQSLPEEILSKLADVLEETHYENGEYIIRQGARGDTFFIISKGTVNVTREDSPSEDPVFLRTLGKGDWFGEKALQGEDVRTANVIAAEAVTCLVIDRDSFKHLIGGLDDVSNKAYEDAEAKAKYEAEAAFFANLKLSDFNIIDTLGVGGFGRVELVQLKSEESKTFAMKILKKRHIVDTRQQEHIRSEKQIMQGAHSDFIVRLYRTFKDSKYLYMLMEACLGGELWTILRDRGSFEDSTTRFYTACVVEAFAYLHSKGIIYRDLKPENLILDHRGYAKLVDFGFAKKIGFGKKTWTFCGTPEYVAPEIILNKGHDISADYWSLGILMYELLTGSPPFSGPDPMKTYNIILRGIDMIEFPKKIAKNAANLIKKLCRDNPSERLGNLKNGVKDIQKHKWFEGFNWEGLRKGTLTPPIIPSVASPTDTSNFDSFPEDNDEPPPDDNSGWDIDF
# [7] = biological target: Fibroblast growth factor receptor 2 (Homo sapiens) (UniProt P21802); experiment: Inhibition of FGFR2 at 1 uM; values are per cent of control
# [8] = biological target: ALK tyrosine kinase receptor (Homo sapiens) (UniProt Q9UM73); experiment: Inhibition of ALK at 0.1 uM; values are per cent of control
# ALK tyrosine kinase receptor (Homo sapiens), sequence (Q9UM73 19-1620 limits assumed): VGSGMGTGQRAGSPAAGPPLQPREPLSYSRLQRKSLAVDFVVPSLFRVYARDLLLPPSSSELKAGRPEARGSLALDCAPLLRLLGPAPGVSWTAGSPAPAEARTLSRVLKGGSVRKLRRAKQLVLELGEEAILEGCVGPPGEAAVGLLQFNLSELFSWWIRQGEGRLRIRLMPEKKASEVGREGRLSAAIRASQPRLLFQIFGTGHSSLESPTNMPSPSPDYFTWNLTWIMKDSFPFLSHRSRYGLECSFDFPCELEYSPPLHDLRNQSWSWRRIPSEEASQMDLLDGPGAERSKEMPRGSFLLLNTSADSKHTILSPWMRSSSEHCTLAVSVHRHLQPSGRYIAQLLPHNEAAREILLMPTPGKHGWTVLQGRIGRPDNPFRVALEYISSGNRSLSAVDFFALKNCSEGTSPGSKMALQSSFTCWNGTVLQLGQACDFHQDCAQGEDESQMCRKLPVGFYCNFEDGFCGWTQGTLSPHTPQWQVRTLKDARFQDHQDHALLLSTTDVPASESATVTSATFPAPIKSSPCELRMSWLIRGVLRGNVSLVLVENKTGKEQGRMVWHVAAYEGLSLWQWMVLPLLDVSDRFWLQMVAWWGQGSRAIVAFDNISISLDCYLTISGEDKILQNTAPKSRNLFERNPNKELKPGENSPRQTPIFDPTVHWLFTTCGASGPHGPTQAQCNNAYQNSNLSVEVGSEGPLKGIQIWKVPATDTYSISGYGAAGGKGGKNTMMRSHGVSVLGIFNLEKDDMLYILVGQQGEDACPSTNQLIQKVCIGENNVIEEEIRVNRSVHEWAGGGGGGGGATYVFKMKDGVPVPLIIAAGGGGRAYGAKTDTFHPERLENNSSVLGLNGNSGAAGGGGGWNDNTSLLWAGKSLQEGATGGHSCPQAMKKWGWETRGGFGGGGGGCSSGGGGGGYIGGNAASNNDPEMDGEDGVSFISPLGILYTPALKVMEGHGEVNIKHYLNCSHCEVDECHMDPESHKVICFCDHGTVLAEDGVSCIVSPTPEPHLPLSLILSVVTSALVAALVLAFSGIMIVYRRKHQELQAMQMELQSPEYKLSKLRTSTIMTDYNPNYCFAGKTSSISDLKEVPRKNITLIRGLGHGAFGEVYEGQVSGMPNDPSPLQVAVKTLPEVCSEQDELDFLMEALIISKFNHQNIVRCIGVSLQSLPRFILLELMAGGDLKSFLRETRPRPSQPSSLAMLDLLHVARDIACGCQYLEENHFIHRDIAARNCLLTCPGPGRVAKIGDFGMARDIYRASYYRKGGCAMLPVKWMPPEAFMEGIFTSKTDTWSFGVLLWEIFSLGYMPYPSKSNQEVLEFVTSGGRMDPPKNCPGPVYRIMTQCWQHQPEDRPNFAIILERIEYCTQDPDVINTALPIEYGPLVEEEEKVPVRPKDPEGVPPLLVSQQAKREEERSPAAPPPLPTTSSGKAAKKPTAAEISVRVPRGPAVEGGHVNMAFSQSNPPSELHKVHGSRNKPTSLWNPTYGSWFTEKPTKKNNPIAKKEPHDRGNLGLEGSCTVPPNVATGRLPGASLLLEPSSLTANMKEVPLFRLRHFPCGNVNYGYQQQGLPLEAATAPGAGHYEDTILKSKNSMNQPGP
# [9] = Inhibition of ROCK1 at 0.1 uM; values are per cent of control
# [10] = biological target: Cyclin-dependent kinase 7/ cyclin H (Homo sapiens) (UniProt P51946+P50613); experiment: Inhibition of CDK7/cyclin H/MAT1 at 0.1 uM; values are per cent of control
# [11] = biological target: Tyrosine-protein kinase Fyn (Homo sapiens) (UniProt P06241); experiment: Inhibition of Fyn at 1 uM
# Tyrosine-protein kinase Fyn (Homo sapiens), sequence (P06241 2-537 limits assumed): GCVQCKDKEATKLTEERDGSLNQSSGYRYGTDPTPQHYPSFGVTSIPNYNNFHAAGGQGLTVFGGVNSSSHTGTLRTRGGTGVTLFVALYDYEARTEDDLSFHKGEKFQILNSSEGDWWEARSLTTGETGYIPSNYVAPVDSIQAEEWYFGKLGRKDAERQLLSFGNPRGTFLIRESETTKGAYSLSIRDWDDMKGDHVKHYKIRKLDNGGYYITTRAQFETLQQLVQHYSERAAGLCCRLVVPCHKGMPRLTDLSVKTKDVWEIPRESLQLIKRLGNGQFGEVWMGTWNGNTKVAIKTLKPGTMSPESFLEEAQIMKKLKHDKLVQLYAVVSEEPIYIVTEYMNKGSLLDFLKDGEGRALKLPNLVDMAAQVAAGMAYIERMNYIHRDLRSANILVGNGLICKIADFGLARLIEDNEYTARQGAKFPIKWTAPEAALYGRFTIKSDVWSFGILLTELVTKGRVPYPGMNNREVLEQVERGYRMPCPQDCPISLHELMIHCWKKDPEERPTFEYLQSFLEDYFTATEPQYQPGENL
# Outline: (§1)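 Single-point profiling in a panel of 108 kinases. Each selected inhibitor was tested at two concentrations, 0.1 and 1.0 micromolar. Values are reported as inhibition at each concentration.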
# [12] = biological target: Protein kinase C theta type (Homo sapiens) (UniProt Q04759); experiment: Inhibition of PKCtheta at 0.1 uM; values are per cent of control
# Protein kinase C theta type (Homo sapiens), sequence (Q04759 whole entry, looked up): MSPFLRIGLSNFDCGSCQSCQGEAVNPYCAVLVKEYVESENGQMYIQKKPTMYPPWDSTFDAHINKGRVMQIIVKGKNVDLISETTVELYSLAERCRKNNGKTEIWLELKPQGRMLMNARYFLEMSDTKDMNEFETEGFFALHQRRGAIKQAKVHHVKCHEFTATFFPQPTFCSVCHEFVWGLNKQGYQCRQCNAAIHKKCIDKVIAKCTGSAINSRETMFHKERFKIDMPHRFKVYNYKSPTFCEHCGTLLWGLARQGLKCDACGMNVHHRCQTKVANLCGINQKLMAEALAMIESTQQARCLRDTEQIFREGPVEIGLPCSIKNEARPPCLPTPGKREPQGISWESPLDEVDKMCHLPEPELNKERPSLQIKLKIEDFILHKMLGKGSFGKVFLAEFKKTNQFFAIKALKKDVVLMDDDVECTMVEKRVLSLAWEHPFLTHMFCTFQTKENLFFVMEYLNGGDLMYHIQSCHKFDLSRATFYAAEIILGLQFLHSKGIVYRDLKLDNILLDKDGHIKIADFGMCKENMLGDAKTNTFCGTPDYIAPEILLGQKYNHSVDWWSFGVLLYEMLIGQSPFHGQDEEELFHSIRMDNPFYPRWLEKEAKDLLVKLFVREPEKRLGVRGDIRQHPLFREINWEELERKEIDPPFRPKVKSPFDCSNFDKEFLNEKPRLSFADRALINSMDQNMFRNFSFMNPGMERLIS
# [13] = biological target: Protein kinase C alpha type (Homo sapiens) (UniProt P17252); experiment: Inhibition of PKCalpha at 0.1 uM; values are per cent of control
# [14] = biological target: T3, Interleukin-1 receptor-associated kinase 4 (Homo sapiens) (UniProt Q9NWZ3); experiment: Inhibition of IRAK4 at 1 uM
# T3 sequence (whole entry): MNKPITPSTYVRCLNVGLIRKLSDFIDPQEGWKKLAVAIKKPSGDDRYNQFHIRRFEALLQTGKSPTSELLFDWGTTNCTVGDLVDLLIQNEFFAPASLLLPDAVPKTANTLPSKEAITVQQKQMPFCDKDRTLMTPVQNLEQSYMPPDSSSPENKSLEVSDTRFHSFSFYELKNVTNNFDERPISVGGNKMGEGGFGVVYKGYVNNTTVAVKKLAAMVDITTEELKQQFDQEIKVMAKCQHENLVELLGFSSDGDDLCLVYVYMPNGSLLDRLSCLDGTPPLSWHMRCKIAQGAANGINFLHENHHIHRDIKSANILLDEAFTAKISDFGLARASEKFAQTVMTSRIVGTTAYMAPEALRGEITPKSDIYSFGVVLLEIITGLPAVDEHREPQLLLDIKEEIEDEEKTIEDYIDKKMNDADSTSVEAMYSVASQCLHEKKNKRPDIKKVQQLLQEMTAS
# Outline: as §1
# [15] = biological target: Proto-oncogene tyrosine-protein kinase Src (Homo sapiens) (UniProt P12931); experiment: Inhibition of c-SRC at 1 uM; values are per cent of control
Compound,residual activity [1],residual activity [2],residual activity [3],residual activity [4],residual activity [5],residual activity [6],residual activity [7],residual activity [8],residual activity [9],residual activity [10],inhibition [11],residual activity [12],residual activity [13],inhibition [14],residual activity [15]
Cc1ccc2cc(-c3n[nH]c4ccc(NC5CCNC5)cc34)[nH]c2c1 (stereo not given),105%,3%,104%,99%,69%,95%,1%,27%,47%,42%,0%,74%,85%,0%,5%
Cc1ccc2cc(-c3n[nH]c4ccc(NC5CCN(Cc6ccccc6)CC5)cc34)[nH]c2c1,89%,-2%,97%,98%,86%,83%,4%,47%,92%,94%,4%,45%,77%,3%,1%
